Measurements: ChEMBL document CHEMBL1156797, “Synthesis and antiplasmodial activity of new indolone N-oxide derivatives” (J Med Chem, 2010)

Key:
Plasmodium falciparum [1] = experiment: Resistance index, ratio of IC50 for chloroquine-resistant Plasmodium falciparum FcB1 to IC50 for drug-sensitive Plasmodium falciparum 3D7; type: functional
Plasmodium falciparum [2] = experiment: Antimalarial activity against chloroquine-resistant Plasmodium falciparum FcB1 assessed as [3H]hypoxanthine incorporation after 48 hrs by beta-counter; type: functional, organism-based; conditions: FcB1/Columbia
Outline: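 Primary assay (Toulouse) on FcB1 cultured in RPMI with 25 mM HEPES and 10% human serum, O RBCs. Serial dilutions in triplicate, 2% parasitaemia, 2% haematocrit, 48 h at 37 °C, 5% CO2. [3H]-hypoxanthine added at 24 h, freeze-thaw harvest, β-counting. IC50 by linear regression on the linear segment of the semilog inhibition curve. Three independent repeats.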

[3] = Cytotoxicity against human MCF7 cells after 48 hrs by MTT assay; type: cell-based
[4] = Selectivity index, ratio of CC50 for human MCF7 cells to IC50 for chloroquine-resistant Plasmodium falciparum FcB1; type: functional
Outline: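 XTT 0.5 mg/mL added for 180 min, formazan read at 450 nm, value taken from dose–response curves, two experiments in triplicate. This CC50 is divided by the FcB1 IC50 to give the index.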

Plasmodium falciparum [5] = experiment: Antimalarial activity against drug-sensitive Plasmodium falciparum 3D7 assessed as [3H]hypoxanthine incorporation by scintillation counting; type: functional, organism-based
Plasmodium falciparum [6] = experiment: Antimalarial activity against Plasmodium falciparum K1 assessed as [3H]hypoxanthine incorporation by scintillation counting; type: functional, organism-based
[7] = Cytotoxicity against human KB cells after 72 hrs by alamar blue assay; type: cell-based
Outline: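 KB cells were seeded at 4×10^4 cells/mL in RPMI 1640 with 10% heat-inactivated FCS and left 24 h at 37 °C, 5% CO2. A dilution series was added in triplicate for 72 h, then AlamarBlue for 2–4 h. Fluorescence was read at ex 530/em 585 nm, with podophyllotoxin as positive control and values from curve fitting.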

[8] = Selectivity index, ratio of CC50 for human KB cells to IC50 for drug-sensitive Plasmodium falciparum 3D7; type: functional
Outline: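 The 3D7 value came from [3H]hypoxanthine incorporation: synchronized culture at 0.5% parasitaemia, 2.5% hematocrit, Albumax-supplemented medium, 2-fold dilutions from 100 to 0.05 μM in triplicate, label added at 24 h and harvested at 48 h.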

Plasmodium falciparum [9] = experiment: Resistance index, ratio of IC50 for chloroquine-resistant Plasmodium falciparum K1 to IC50 for drug-sensitive Plasmodium falciparum 3D7; type: functional
Plasmodium berghei [10] = experiment: Antimalarial activity against Plasmodium berghei ANKA infected Swiss mice (Mus musculus) assessed as reduction in parasitemia at 30 mg/kg, perorally after 3 days measured on day 4; type: functional; set-up: scale not given: the % may be the effect or the level left; conditions: route oral
Outline: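 Male Swiss outbred CD-1 mice (20 g) were infected iv with 2×10^6 P. berghei ANKA-infected red cells and put in groups of five per dose. Dosing was by oral gavage in suspending vehicle (0.5% Na carboxymethylcellulose, 0.5% benzyl alcohol, 0.4% Tween 80, 0.9% NaCl), starting 3 h postinfection, then once daily on days 1–3. Day-4 Giemsa films; % inhibition against untreated mean parasitaemia.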

Plasmodium berghei [11] = experiment: Antimalarial activity against Plasmodium berghei ANKA infected Swiss mice (Mus musculus) assessed as reduction in parasitemia at 30 mg/kg, intraperitoneally after 3 days measured on day 4; type: functional; set-up: scale not given: the % may be the effect or the level left; conditions: route intraperitoneal
Outline: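 P. berghei ANKA in male Swiss outbred CD-1 mice (20 g), kept specific pathogen-free. Infection was iv with 2×10^6 infected red cells on day 0, then mice were randomized into groups of five per dose. Compound was given ip in 0.05% Tween 80. Parasitaemia was read from Giemsa-stained blood films on day 4 and expressed as % inhibition from group arithmetic mean parasitaemia versus the untreated group.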

[12] = Metabolic stability in CD1 mouse liver microsomes assessed as half life; type: ADME, Microsome
[13] = Inhibition of beta-hematin formation assessed as biocrystallization by UV-visible assay; type: functional
Mus musculus = experiment: Toxicity in Swiss mouse at 140 mg/kg, ip; type: organism-based; set-up: dose 140 mg/kg, route intraperitoneal; conditions: in vivo
Plasmodium berghei [14] = experiment: Antimalarial activity against Plasmodium berghei NK65 infected Swiss mice (Mus musculus) assessed as reduction in parasitemia treated intraperitoneally for 3 days measured on day 4; conditions: NK65, ip
Plasmodium berghei [15] = experiment: Antimalarial activity against Plasmodium berghei NK65 infected Swiss mice (Mus musculus) assessed as reduction in parasitemia at 48 mg/kg, intraperitoneally after 3 days measured on day 4; set-up: scale not given: the % may be the effect or the level left; conditions: route intraperitoneal
Plasmodium berghei [16] = experiment: Antimalarial activity against Plasmodium berghei NK65 infected Swiss mice (Mus musculus) assessed as reduction in parasitemia at 10 mg/kg, intraperitoneally after 3 days measured on day 4; set-up: scale not given: the % may be the effect or the level left; conditions: route intraperitoneal

| SMILES | Ratio IC50 (Plasmodium falciparum [1]) | IC50 (Plasmodium falciparum [2]) [nM] | CC50 at 48 h [3] [nM] | Ratio CC50/IC50 [4] | IC50 (Plasmodium falciparum [5]) [nM] | IC50 (Plasmodium falciparum [6]) [nM] | CC50 at 72 h [7] [nM] | Ratio CC50/IC50 [8] | Ratio IC50 (Plasmodium falciparum [9]) | Activity (Plasmodium berghei [10]) [%] | Activity (Plasmodium berghei [11]) [%] | half-life [12] [min] | IC50 [13] | Activity (Mus musculus) | ED50 (Plasmodium berghei [14]) [mg/kg] | Activity (Plasmodium berghei [15]) [%] | Activity (Plasmodium berghei [16]) [%] |
| --- | --- | --- | --- | --- | --- | --- | --- | --- | --- | --- | --- | --- | --- | --- | --- | --- | --- |
| COc1ccc2c(c1)C(=O)C(c1ccc(Cl)cc1)=[N+]2[O-] | 3.4 | 210 | 21500 | 102 | 62 | 59 | 469000 | 7564 | 1 |  |  |  |  |  |  |  |  |
| COc1ccc2c(c1)C(=O)C(c1ccc(OC(C)C)cc1)=[N+]2[O-] | 0.5 | 17 | > 32100 | > 1890 | 32 | 81.3 | 321000 | 10031 | 2.5 | 25.1 | 30.4 | 6 |  |  |  |  |  |
| COc1ccc2c(c1)C(=O)C(c1ccc(C)cc1)=[N+]2[O-] | 1.9 | 52 | > 37500 | >721 | 27 | 20 | 56000 | 2074 | 0.7 |  |  |  |  |  |  |  |  |
| COc1ccc2c(c1)C(=O)C(c1ccc(Cl)c(C(F)(F)F)c1)=[N+]2[O-] | 0.7 | 50 | 13500 | 270 | 69 | 5 | < 1400 | <20 | 0.1 |  |  |  |  |  |  |  |  |
| O=C1C(c2ccccc2)=[N+]([O-])c2ccccc21 |  | 889 | 19500 | 22 |  |  |  |  |  |  |  |  | Not Active |  |  |  |  |
| O=C1C(c2ccc(Cl)c(Cl)c2)=[N+]([O-])c2ccccc21 | 1.6 | 155 | 13700 | 88 | 98 | 80 | 570000 | 5816 | 0.8 |  |  |  |  |  |  |  |  |
| COc1ccc2c(c1)C(=O)C(c1ccc(N(C)C)cc1)=[N+]2[O-] | 2.9 | < 3 | 43900 | > 14600 | 1.7 |  | 338000 | 198823 |  | 20.9 | 15.3 | 6 |  |  |  |  |  |
| CCOc1ccc(C2=[N+]([O-])c3cc4c(cc3C2=O)OCO4)cc1 |  | 156 | 51900 | 332 |  |  |  |  |  |  |  |  | Not Active |  |  |  |  |
| O=C1C(c2ccc(Cl)cc2)=[N+]([O-])c2cc3c(cc21)OCO3 | 1.3 | 75 | 15900 | 212 | 58 | 88 | 27000 | 450 | 1.5 | 14.5 | 62.1 | < 1 |  | Non-toxic | 16 | 81 |  |
| COc1ccc(C2=[N+]([O-])c3ccccc3C2=O)cc1 | 1.9 | 195 | > 39500 | >202 | 101 | 124 | 457000 | 4525 | 1.2 | 32.4 | 40.5 | 16 |  |  |  |  |  |
| CCN(CC)CCCC(C)Nc1ccnc2cc(Cl)ccc12 (stereo unspecified) [CHLOROQUINE] |  |  | 19400 |  |  |  | 44000 |  |  |  |  |  |  |  | 3 |  | 100 |
| C[C@H]1[C@H](OC(=O)CCC(=O)[O-])O[C@@H]2O[C@@]3(C)CC[C@H]4[C@H](C)CC[C@@H]1[C@@]24OO3.[Na+] [SODIUM ARESUNATE] | 1.5 | 6 | 9800 | 1633 | 4 | 4 | 36200 | 9045 | 1 |  |  |  |  |  |  |  |  |
